What all share (type): functional
Assay [1] has as its system Escherichia coli. The experiment in a line: Antimicrobial activity against Escherichia coli after 24 hrs by agar well diffusion method. The gist of the method: (§1)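 Bacteria grown in nutrient broth at 37 °C for 24 h, subcultured in 25 mL broth at room temperature, then spread on nutrient agar. Wells (6 mm cork borer) filled with 0.1 mL test solution in DMSO, prepared from a 1 mg/mL stock. Amoxicillin as reference, DMSO as negative control. Plates kept 24 h at 37 °C; inhibition zone measured in mm.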

Assay [2] relates to Xanthomonas oryzae. The experiment in a line: Antimicrobial activity against Xanthomonas oryzae after 24 hrs by agar well diffusion method. (In general: A growth-free zone around the sample is the usual read-out of agar diffusion tests.)
In assay [3] the test system is Klebsiella pneumoniae. In words: Antimicrobial activity against Klebsiella pneumoniae after 24 hrs by agar well diffusion method. The gist of the method: as §1
For assay [4], the system named is Staphylococcus. In words: Antimicrobial activity against coagulase positive Staphylococcus after 24 hrs by agar well diffusion method. The gist of the method: as §1
For assay [5], the system named is Aspergillus niger. The experiment in a line: Antifungal activity against Aspergillus niger after 24 hrs by agar well diffusion method. The gist of the method: (§2)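 Fungi subcultured in 25 mL nutrient broth for one day to give inoculum, then spread on solidified Sabouraud agar. Wells punched with a 6 mm cork borer and filled with 0.1 mL test solution in DMSO, prepared from a 1 mg/mL stock. Bavistin as reference, DMSO as negative control. Read-out is inhibition zone diameter (mm).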

Assay [6] relates to Aspergillus flavus. The experiment in a line: Antifungal activity against Aspergillus flavus after 24 hrs by agar well diffusion method. The gist of the method: as §2
For assay [7], the system named is Fusarium oxysporum. The experiment in a line: Antifungal activity against Fusarium oxysporum after 24 hrs by agar well diffusion method. In a few lines: as §2
Assay [8] concerns Escherichia coli. The experiment in a line: Antimicrobial activity against Escherichia coli after 72 hrs by microdilution method. (In general: Broth dilution looks for growth in wells or tubes with falling amounts of substance.)
The subject of assay [9] is Xanthomonas oryzae. The experiment in a line: Antimicrobial activity against Xanthomonas oryzae after 72 hrs by microdilution method.
The test system of assay [10] is Klebsiella pneumoniae. The experiment in a line: Antimicrobial activity against Klebsiella pneumoniae after 72 hrs by microdilution method.
In assay [11] the test system is Staphylococcus. The experiment in a line: Antimicrobial activity against coagulase positive Staphylococcus after 72 hrs by microdilution method.
In assay [12] the test system is Aspergillus niger. In words: Antifungal activity against Aspergillus niger after 72 hrs by microdilution method.
Assay [13] concerns Aspergillus flavus. The experiment in a line: Antifungal activity against Aspergillus flavus after 72 hrs by microdilution method.
Assay [14] has as its system Fusarium oxysporum. The experiment in a line: Antifungal activity against Fusarium oxysporum after 72 hrs by microdilution method.

Where a SMILES comes first, the peptide text is derived from it. The star is where a group is joined. X1 = Fc1ccc2c(C3CCN(*)CC3)noc2c1

As a reminder, the MIC is the smallest concentration in the dilution series that meets the test's criterion for growth inhibition. Read a low MIC as inhibition by little substance.

`C[C@H](NC(=O)CNC(=O)CN)C(=O)N1CCC[C@H]1C(=O)N1CCC(c2noc3cc(F)ccc23)CC1.O=C(O)C(F)(F)F` (H-GGAP-X1): the “inhibition zone (IZ)” value with Escherichia coli [1] came to 18 mm; with Xanthomonas oryzae [2], 13 mm; with Klebsiella pneumoniae [3] it was 12 mm; with Staphylococcus [4], 11 mm; in the assay with Aspergillus niger [5] it was 19 mm; with Aspergillus flavus [6], 13 mm. In the assay on Fusarium oxysporum [7], the “inhibition zone (IZ)” value is 16 mm. For the same compound, the minimum inhibitory concentration (MIC) amounted to 17 µg/mL in the assay on Escherichia coli [8]; 13 µg/mL against Xanthomonas oryzae [9]; 14 µg/mL against Klebsiella pneumoniae [10]; 16 µg/mL in the assay on Staphylococcus [11]; 15 µg/mL against Aspergillus niger [12]; 18 µg/mL against Aspergillus flavus [13]. The compound also returned an MIC in the assay on Fusarium oxysporum [14] of 19 µg/mL.

Take `NCC(=O)NCC(=O)N[C@@H](Cc1ccccc1)C(=O)N1CCC[C@H]1C(=O)N1CCC(c2noc3cc(F)ccc23)CC1.O=C(O)C(F)(F)F` (H-GGFP-X1): the “inhibition zone (IZ)” value in the assay on Escherichia coli [1] was determined as 22 mm; in the assay with Xanthomonas oryzae [2], 16 mm; in the assay on Klebsiella pneumoniae [3] it was 15 mm; in the assay with Staphylococcus [4], 14 mm; in the assay on Aspergillus niger [5], 25 mm; with Aspergillus flavus [6], 16 mm. Moreover, the “inhibition zone (IZ)” value in the assay on Fusarium oxysporum [7] is given as 20 mm. For the same compound, the MIC against Escherichia coli [8] turned out to be 14 µg/mL; against Xanthomonas oryzae [9], 11 µg/mL; against Klebsiella pneumoniae [10] it was 11 µg/mL; with Staphylococcus [11], 13 µg/mL; against Aspergillus niger [12], 11 µg/mL; against Aspergillus flavus [13], 15 µg/mL. Moreover, the MIC in the assay with Fusarium oxysporum [14] was 16 µg/mL.

As to `CC(C)[C@H](NC(=O)CN)C(=O)NCC(=O)N[C@H](C(=O)N1CCC[C@H]1C(=O)N1CCC(c2noc3cc(F)ccc23)CC1)C(C)C.O=C(O)C(F)(F)F` (H-GVGVP-X1), the “inhibition zone (IZ)” value with Escherichia coli [1] is recorded as 23 mm; in the assay with Xanthomonas oryzae [2], 17 mm; in the assay on Klebsiella pneumoniae [3], 17 mm; in the assay with Staphylococcus [4] it was 15 mm; in the assay on Aspergillus niger [5], 27 mm; in the assay on Aspergillus flavus [6], 17 mm. In addition, in the assay on Fusarium oxysporum [7], the “inhibition zone (IZ)” value was 21 mm. In addition, the MIC in the assay with Escherichia coli [8] was determined as 11 µg/mL; against Xanthomonas oryzae [9] it was 10 µg/mL; against Klebsiella pneumoniae [10], 8 µg/mL; in the assay on Staphylococcus [11], 10 µg/mL; against Aspergillus niger [12], 8 µg/mL; with Aspergillus flavus [13], 9 µg/mL. Also, the MIC against Fusarium oxysporum [14] came to 10 µg/mL.

For the origin of these results see ChEMBL document CHEMBL1667766, “Synthesis of elastin based peptides conjugated to benzisoxazole as a new class of potent antimicrobials--A novel approach to enhance biocompatibility” (2011).
